Assay [1] deals with High affinity 3',5'-cyclic-AMP phosphodiesterase 7A (Homo sapiens, UniProt Q13946). Nature of the assay: Inhibition of human recombinant PDE7A1 expressed in baculovirus infected insect Sf21 cells after 30 mins by scintillation proximity assay. Put shortly: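 Full-length human recombinant PDE7A1 produced in baculovirus-infected Sf21 cells. SPA read-out with [3H]-cAMP at 20 nM in 80 mM Tris/10 mM MgSO4, pH 7.4. Reaction run 30 min at 37 °C before bead addition and scintillation counting. Background measured without enzyme. IC50 derived.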
Sequence of High affinity 3',5'-cyclic-AMP phosphodiesterase 7A (Q13946 whole entry): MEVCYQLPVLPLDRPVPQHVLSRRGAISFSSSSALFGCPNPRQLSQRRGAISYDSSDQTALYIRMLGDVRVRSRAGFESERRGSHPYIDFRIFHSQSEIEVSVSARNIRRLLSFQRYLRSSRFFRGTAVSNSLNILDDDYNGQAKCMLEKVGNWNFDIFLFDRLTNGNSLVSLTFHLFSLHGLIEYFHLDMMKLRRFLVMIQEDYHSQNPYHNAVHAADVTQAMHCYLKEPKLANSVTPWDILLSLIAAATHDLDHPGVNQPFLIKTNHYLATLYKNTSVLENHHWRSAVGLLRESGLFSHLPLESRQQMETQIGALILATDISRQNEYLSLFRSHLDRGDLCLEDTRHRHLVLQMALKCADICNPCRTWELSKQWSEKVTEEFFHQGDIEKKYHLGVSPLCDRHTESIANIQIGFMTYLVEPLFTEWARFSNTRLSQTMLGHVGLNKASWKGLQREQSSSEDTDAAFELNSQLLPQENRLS

The target of assay [2] is 3',5'-cyclic-AMP phosphodiesterase 4A (Homo sapiens, UniProt P27815). As to the kind of experiment: Inhibition of human recombinant PDE4A4 expressed in baculovirus infected insect Sf21 cells after 30 mins by scintillation proximity assay. Put shortly:
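Full-length human recombinant enzyme expressed in baculovirus-infected Sf21 cells. Scintillation proximity assay with 500 nM [3H]-cAMP substrate in 80 mM Tris/10 mM MgSO4, pH 7.4. Incubated 30 min at 37 °C, then SPA beads added and plates counted. Background taken in presence of 10 µM rolipram. IC50 reported.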
For orientation: SPA uses beads or plates that emit light when radiolabelled molecules are held near them.

The next assay is filed under the species Homo sapiens. As to the kind of experiment: Selectivity ratio of IC50 for human recombinant PDE4A4 to IC50 for human recombinant PDE7A1. Put shortly: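 Ratio of IC50 values for the two enzymes. PDE4A4 run at 500 nM [3H]-cAMP with a 10 µM rolipram background; PDE7A1 run at 20 nM [3H]-cAMP with a no-enzyme background. Both used full-length human enzymes from Sf21 cells, 30 min at 37 °C, pH 7.4 Tris/MgSO4, SPA read-out.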

The target of assay [3] is Dual specificity calcium/calmodulin-dependent 3',5'-cyclic nucleotide phosphodiesterase 1B (Homo sapiens, UniProt Q01064). As to the kind of experiment: Inhibition of human recombinant PDE1B.
Assay [4] concerns the target cGMP-dependent 3',5'-cyclic phosphodiesterase (Homo sapiens, UniProt O00408). As to the kind of experiment: Inhibition of human recombinant PDE2A.
Assay [5] has as its target cGMP-inhibited 3',5'-cyclic phosphodiesterase 3A (Homo sapiens, UniProt Q14432). Nature of the assay: Inhibition of human recombinant PDE3A.
The target of assay [6] is cGMP-specific 3',5'-cyclic phosphodiesterase (Homo sapiens, UniProt O76074). Nature of the assay: Inhibition of human recombinant PDE5A.
The target in assay [7] is High affinity cAMP-specific and IBMX-insensitive 3',5'-cyclic phosphodiesterase 8A (Homo sapiens, UniProt O60658). Nature of the assay: Inhibition of human recombinant PDE8A.
Sequence of High affinity cAMP-specific and IBMX-insensitive 3',5'-cyclic phosphodiesterase 8A (O60658 whole entry): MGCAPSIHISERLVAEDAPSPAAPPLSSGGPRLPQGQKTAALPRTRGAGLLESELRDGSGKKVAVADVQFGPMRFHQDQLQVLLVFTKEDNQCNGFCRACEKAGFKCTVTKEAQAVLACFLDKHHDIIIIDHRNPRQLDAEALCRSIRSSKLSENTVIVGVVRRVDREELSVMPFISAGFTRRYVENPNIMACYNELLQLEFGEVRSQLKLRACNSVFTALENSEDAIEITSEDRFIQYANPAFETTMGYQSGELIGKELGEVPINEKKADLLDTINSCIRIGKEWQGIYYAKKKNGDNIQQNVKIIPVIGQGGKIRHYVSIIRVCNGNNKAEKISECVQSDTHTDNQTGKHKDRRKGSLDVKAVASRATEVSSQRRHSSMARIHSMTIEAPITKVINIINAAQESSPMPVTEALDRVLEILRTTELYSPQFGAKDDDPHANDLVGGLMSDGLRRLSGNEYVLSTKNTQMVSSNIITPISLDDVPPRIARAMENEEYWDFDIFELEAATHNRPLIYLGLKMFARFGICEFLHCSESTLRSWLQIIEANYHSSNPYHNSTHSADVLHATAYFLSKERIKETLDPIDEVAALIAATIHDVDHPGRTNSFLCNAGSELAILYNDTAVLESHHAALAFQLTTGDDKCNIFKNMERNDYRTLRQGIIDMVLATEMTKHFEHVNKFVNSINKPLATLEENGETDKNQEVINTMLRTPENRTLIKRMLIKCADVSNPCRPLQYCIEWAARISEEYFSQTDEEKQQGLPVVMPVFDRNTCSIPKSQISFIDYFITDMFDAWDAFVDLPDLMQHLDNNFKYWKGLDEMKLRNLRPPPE
Assay [8] addresses High affinity cGMP-specific 3',5'-cyclic phosphodiesterase 9A (Homo sapiens, UniProt O76083). Nature of the assay: Inhibition of human recombinant PDE9A.
For assay [9], the target named is cAMP and cAMP-inhibited cGMP 3',5'-cyclic phosphodiesterase 10A (Homo sapiens, UniProt Q9Y233). As to the kind of experiment: Inhibition of human recombinant PDE10A.
Sequence of cAMP and cAMP-inhibited cGMP 3',5'-cyclic phosphodiesterase 10A (Q9Y233 whole entry): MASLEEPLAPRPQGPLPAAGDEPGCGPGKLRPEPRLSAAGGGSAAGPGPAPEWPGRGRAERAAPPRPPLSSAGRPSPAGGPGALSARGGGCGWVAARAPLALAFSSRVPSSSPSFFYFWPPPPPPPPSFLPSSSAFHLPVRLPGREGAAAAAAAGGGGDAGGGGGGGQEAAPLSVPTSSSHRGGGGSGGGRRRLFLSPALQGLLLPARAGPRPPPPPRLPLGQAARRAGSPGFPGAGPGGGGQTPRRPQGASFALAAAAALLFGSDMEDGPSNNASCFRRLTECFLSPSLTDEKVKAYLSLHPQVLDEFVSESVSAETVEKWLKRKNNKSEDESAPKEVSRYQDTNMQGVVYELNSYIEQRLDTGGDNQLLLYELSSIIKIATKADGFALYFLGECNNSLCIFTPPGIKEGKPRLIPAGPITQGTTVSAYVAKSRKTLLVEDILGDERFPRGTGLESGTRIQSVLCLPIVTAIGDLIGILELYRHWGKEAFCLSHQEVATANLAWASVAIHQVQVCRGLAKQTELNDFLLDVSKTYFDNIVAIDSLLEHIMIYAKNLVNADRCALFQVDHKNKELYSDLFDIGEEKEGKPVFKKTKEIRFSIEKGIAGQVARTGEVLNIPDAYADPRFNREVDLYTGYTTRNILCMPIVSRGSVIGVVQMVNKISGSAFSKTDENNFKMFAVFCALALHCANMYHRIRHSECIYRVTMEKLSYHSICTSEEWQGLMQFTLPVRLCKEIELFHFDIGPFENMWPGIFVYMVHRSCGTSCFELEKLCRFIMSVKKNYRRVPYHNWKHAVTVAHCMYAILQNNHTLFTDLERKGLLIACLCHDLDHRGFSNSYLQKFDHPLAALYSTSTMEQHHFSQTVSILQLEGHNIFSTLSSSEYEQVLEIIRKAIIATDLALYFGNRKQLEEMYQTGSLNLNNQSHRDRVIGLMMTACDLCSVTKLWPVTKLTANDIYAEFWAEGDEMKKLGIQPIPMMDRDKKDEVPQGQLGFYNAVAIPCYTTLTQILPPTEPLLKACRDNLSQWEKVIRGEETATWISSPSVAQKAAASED
Assay [10] concerns the target Dual 3',5'-cyclic-AMP and -GMP phosphodiesterase 11A (Homo sapiens, UniProt Q9HCR9). As to the kind of experiment: Inhibition of human recombinant PDE11A.
Assay [11] in a line: Inhibition of bovine PDE6. Set-up: species or system Bos taurus.

For orientation: IC50 means the concentration that gives 50% inhibition.

Sequence of 3',5'-cyclic-AMP phosphodiesterase 4A (P27815 whole entry): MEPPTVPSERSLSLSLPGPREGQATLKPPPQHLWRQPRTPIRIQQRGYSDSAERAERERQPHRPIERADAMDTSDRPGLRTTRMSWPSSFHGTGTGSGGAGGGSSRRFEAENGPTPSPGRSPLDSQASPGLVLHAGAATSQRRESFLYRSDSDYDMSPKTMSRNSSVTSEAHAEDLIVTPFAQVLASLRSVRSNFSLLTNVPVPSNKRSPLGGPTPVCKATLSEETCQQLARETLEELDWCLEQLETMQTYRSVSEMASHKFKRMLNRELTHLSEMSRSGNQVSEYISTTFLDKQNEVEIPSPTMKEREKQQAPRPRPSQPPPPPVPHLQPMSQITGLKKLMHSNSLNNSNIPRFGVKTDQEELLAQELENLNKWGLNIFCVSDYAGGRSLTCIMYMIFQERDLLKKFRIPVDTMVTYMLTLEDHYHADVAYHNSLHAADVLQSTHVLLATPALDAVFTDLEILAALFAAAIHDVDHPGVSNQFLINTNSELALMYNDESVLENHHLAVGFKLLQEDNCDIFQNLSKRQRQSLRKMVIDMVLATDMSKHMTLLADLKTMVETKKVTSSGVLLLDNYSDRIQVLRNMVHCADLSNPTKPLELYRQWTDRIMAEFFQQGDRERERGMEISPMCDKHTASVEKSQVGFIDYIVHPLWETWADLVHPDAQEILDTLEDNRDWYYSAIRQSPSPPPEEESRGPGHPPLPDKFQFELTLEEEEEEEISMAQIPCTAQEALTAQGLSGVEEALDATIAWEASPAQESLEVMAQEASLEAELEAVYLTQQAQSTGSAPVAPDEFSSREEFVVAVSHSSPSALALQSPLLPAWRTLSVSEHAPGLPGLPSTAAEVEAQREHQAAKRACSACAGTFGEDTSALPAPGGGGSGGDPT
Sequence of Dual 3',5'-cyclic-AMP and -GMP phosphodiesterase 11A (Q9HCR9 whole entry): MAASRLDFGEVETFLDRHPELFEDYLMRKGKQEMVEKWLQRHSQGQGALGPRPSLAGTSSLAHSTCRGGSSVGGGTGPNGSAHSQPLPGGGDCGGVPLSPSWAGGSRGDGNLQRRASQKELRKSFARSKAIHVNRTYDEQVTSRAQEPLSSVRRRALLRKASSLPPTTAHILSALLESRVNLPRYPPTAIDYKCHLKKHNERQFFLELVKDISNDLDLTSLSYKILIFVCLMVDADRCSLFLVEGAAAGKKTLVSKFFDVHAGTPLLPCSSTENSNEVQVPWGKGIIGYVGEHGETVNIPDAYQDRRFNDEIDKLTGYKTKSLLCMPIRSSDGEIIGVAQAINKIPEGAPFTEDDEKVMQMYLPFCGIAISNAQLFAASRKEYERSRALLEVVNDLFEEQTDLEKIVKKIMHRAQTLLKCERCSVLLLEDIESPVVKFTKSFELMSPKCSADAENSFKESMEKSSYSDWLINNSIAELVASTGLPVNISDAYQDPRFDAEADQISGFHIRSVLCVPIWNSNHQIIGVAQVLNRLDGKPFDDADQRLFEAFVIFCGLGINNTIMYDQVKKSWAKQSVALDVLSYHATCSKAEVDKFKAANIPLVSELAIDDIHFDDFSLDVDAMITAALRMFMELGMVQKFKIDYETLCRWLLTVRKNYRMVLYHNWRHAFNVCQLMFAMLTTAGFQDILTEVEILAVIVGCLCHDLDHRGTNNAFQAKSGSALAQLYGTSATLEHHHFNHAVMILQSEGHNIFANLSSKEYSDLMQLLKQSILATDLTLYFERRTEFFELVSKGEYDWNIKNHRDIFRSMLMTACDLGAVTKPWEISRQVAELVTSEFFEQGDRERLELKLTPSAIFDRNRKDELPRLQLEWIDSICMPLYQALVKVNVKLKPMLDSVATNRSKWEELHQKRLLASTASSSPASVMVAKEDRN
Sequence of High affinity cGMP-specific 3',5'-cyclic phosphodiesterase 9A (O76083 whole entry): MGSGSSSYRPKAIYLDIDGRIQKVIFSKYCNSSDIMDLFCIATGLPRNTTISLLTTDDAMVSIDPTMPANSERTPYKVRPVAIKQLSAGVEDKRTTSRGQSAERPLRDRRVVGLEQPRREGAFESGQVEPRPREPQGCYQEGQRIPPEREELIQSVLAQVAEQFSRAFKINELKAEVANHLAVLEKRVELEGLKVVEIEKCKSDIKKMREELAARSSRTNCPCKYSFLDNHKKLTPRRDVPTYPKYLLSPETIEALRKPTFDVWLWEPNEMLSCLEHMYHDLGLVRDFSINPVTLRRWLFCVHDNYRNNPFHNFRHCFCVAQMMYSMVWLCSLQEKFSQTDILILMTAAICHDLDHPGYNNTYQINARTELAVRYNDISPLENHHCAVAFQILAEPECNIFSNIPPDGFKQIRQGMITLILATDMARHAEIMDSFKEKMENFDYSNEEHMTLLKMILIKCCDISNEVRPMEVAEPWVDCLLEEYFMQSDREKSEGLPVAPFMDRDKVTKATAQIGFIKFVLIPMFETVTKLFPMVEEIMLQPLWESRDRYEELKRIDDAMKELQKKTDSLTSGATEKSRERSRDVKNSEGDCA

For `CS(=O)(=O)c1ccc(NC(=O)c2cn(Cc3c(F)cccc3Cl)c3ccc(=O)[nH]c3c2=O)cc1`, the IC50 in [1] turned out to be 12 nM; in [2] it was 73 nM. Also, in the assay filed under Homo sapiens, the Ratio IC50 was 6.
Regarding `O=C(Nc1ccc(N2CCOCC2)cc1)c1cn(Cc2c(F)cccc2Cl)c2ccc(=O)[nH]c2c1=O`, the IC50 in assay [1] is 13 nM; in assay [2], above 1000 nM; in [3] it was above 1000 nM; in [4] it was above 1000 nM; in [5], above 1000 nM; in [6], above 1000 nM. The concentration for half-maximal inhibition (IC50) in assay [7], in assay [8], in assay [9], in assay [10] and in [11] was above 1000 nM in each case. Further, in the assay filed under Homo sapiens, the Ratio IC50 was above 77.
Consider `NC(=O)c1cccc(NC(=O)c2cn(Cc3c(F)cccc3Cl)c3ccc(=O)[nH]c3c2=O)c1`, for which the IC50 in [1] was found to be 44 nM; in assay [2], 580 nM. For the same compound, in the assay listed under Homo sapiens, the Ratio IC50 was found to be 6.
The matching figures for `CN(C)c1ccc(NC(=O)c2cn(Cc3c(F)cccc3Cl)c3ccc(=O)[nH]c3c2=O)cc1`: 39 nM, 402 nM and 6.
Taken in the same sequence, the figures for `CS(=O)(=O)c1cccc(NC(=O)c2cn(Cc3c(F)cccc3Cl)c3ccc(=O)[nH]c3c2=O)c1` were 59 nM, 1420 nM and 24.
Taken in the same sequence, the figures for `CC(=O)Nc1ccc(NC(=O)c2cn(Cc3c(F)cccc3Cl)c3ccc(=O)[nH]c3c2=O)cc1` were 17 nM, 362 nM and 6.
As for `CCN(CC)c1ccc(NC(=O)c2cn(Cc3c(F)cccc3Cl)c3ccc(=O)[nH]c3c2=O)cc1`, the IC50 in assay [1] was 60 nM; in [2], above 5000 nM; in assay [3] it was above 5000 nM; in assay [4], above 5000 nM; in assay [5] it was above 5000 nM; in assay [6], above 5000 nM. Further, the IC50 in assay [7], in assay [8], in assay [9], in [10] and in assay [11] was above 5000 nM throughout. For the same compound, the Ratio IC50 in the assay listed under Homo sapiens was above 83.
As for `NC(=O)c1ccc(NC(=O)c2cn(Cc3c(F)cccc3Cl)c3ccc(=O)[nH]c3c2=O)cc1`, the half-maximal inhibitory concentration (IC50) in assay [1] came out at 10 nM; in [2], 90 nM. In addition, the Ratio IC50 in the assay filed under Homo sapiens came out at 6.

These data come from ChEMBL document CHEMBL1909601, “Synthesis and structure-activity relationship studies of dihydronaphthyridinediones as a novel structural class of potent and selective PDE7 inhibitors” (Bioorg Med Chem Lett, 2011).
